Converted amounts (≈) assume the structure as drawn.
Tests used:
[1] = test system: Raji; test: Inhibition of 12-O-tetradecanoylphorbol-13-acetate-induced EBV-early antigen activation in human Raji cells assessed as EA induction at 1000 molar ratio after 48 hrs by immunofluorescence technique relative to 12-O-tetradecanoylphorbol-13-acetate; format: cell-based; conditions: human gammaherpesvirus 4
Summary of the method: (§1)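 Raji cells were incubated for 48 h at 37 °C in medium with n-butyric acid (4 mM), TPA (32 pmol) and graded amounts of test compound. Smears were stained for EBV-EA by indirect immunofluorescence, and positive cells were counted among at least 500 cells. Assays were run in triplicate. Activity was expressed relative to the n-butyric acid plus TPA control, set as 100%.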

[2] = test system: Raji; test: Inhibition of 12-O-tetradecanoylphorbol-13-acetate-induced EBV-early antigen activation in human Raji cells assessed as EA induction at 500 molar ratio after 48 hrs by immunofluorescence technique relative to 12-O-tetradecanoylphorbol-13-acetate; format: cell-based; design: scale not given: the % may be the effect or the level left; conditions: human gammaherpesvirus 4; summary of the method: as §1
[3] = test system: Raji; test: Inhibition of 12-O-tetradecanoylphorbol-13-acetate-induced EBV-early antigen activation in human Raji cells assessed as EA induction at 100 molar ratio after 48 hrs by immunofluorescence technique relative to 12-O-tetradecanoylphorbol-13-acetate; format: cell-based; design: scale not given: the % may be the effect or the level left; conditions: human gammaherpesvirus 4; summary of the method: as §1
[4] = test system: Raji; test: Inhibition of 12-O-tetradecanoylphorbol-13-acetate-induced EBV-early antigen activation in human Raji cells assessed as EA induction at 10 molar ratio after 48 hrs by immunofluorescence technique relative to 12-O-tetradecanoylphorbol-13-acetate; format: cell-based; design: scale not given: the % may be the effect or the level left; conditions: human gammaherpesvirus 4; summary of the method: as §1
[5] = Inhibition of 12-O-tetradecanoylphorbol-13-acetate-induced EBV-early antigen activation in human Raji cells after 48 hrs by immunofluorescence technique; format: cell-based, human gammaherpesvirus 4; summary of the method: as §1
[6] = Cytotoxicity against human Raji cells assessed as cell viability at 1000 molar ratio after 48 hrs by trypan blue staining; format: cell-based; conditions: read-out: Activity
Summary of the method: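 Raji cells were exposed for 48 h at 37 °C to n-butyric acid (4 mM), TPA (32 pmol) and test compound, as in the EBV-EA induction setup. Viability of the treated cells was then measured by trypan blue staining.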

[7] = test system: Bacillus subtilis; test: Antimicrobial activity against Bacillus subtilis NBRC3134 after 24 hrs by broth dilution method; format: functional; conditions: NBRC3134, 24 h
Summary of the method: (§2)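 Modified NCCLS broth dilution. A 50 µL aliquot of bacterial cells (10⁶/mL in 0.85% NaCl) was added to 1 mL Mueller-Hinton broth containing compound over a 0.1–100 range.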

[8] = test system: Staphylococcus aureus; test: Antimicrobial activity against Staphylococcus aureus NBRC13276 after 24 hrs by broth dilution method; format: functional; conditions: NBRC13276, 24 h; summary of the method: as §2
[9] = test system: Bacillus mycoides; test: Antimicrobial activity against Bacillus mycoides ATCC 11778 after 24 hrs by broth dilution method; format: functional; conditions: ATCC 11778, 24 h; summary of the method: as §2
[10] = test system: Escherichia coli; test: Antimicrobial activity against Escherichia coli ATCC 11775 after 24 hrs by broth dilution method; format: functional; conditions: ATCC 11775, 24 h; summary of the method: as §2
[11] = test system: Pseudomonas aeruginosa; test: Antimicrobial activity against Pseudomonas aeruginosa NBRC13275 after 24 hrs by broth dilution method; format: functional; conditions: NBRC13275, 24 h; summary of the method: as §2
[12] = test system: Salmonella enteritidis; test: Antimicrobial activity against Salmonella enteritidis OPS10 after 24 hrs by broth dilution method; format: functional, Salmonella enterica subsp. enterica serovar Enteritidis; conditions: Salmonella enterica, OPS10, 24 h; summary of the method: as §2
[13] = test system: Candida albicans; test: Antimicrobial activity against Candida albicans NBRC1060 after 24 hrs by broth dilution method; format: functional; conditions: NBRC1060, 24 h
[14] = test system: Saccharomyces cerevisiae; test: Antimicrobial activity against Saccharomyces cerevisiae NBRC10114 after 24 hrs by broth dilution method; format: functional; conditions: NBRC10114, 24 h
[15] = test system: Penicillium expansum; test: Antimicrobial activity against Penicillium expansum NBRC8800 after 24 hrs by broth dilution method; format: functional; conditions: NBRC8800, 24 h
[16] = test system: Naganishia albida; test: Antimicrobial activity against Cryptococcus albidus NBRC0378 after 3-5 days by broth dilution method; conditions: NBRC0378, 3-5 days
[17] = test system: Aspergillus fumigatus; test: Antimicrobial activity against Aspergillus fumigatus NBRC4400 after 3-5 days by broth dilution method; conditions: NBRC4400, 3-5 days
[18] = test system: Paecilomyces variotii; test: Antimicrobial activity against Paecilomyces variotii NBRC4855 after 3-5 days by broth dilution method; conditions: NBRC4855, 3-5 days
[19] = test system: PC-3; test: Antiproliferative activity against human PC3 cells after 72 hrs by trypan blue exclusion assay; format: functional, cell-based; conditions: PC-3, 72 h
Summary of the method: (§3)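 Cells were kept in DMEM with 10% fetal serum and exposed to four concentrations of compound for 72 h at 37 °C in humidified 5% CO₂. They were then stained with 0.25% trypan blue for 20 min, and viable cells were counted by light microscopy. IC₅₀ was derived from separate experiments run in triplicate.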

[20] = test system: A549; test: Antiproliferative activity against human A549 cells after 72 hrs by trypan blue exclusion assay; format: functional, cell-based; conditions: A549, 72 h; summary of the method: as §3
[21] = test system: MCF7; test: Antiproliferative activity against human MCF7 cells after 72 hrs by trypan blue exclusion assay; format: functional, cell-based; conditions: MCF7, 72 h; summary of the method: as §3
[22] = Antiproliferative activity against human Hs888Lu cells after 72 hrs by trypan blue exclusion assay; format: cell-based; summary of the method: as §3
[23] = Antiproliferative activity against human SVCT-M12 cells after 72 hrs by trypan blue exclusion assay; format: cell-based; conditions: SVCT-M12, 72 h; summary of the method: as §3
[24] = Cytotoxicity against human Raji cells assessed as cell viability at 500 molar ratio after 48 hrs by trypan blue staining; format: cell-based; conditions: read-out: Activity
Summary of the method: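 Raji cells incubated 48 h at 37 °C in medium containing n-butyric acid (4 mM), TPA (32 pmol) and various amounts of test compound, as part of the EBV-EA activation inhibition assay. Viability of the treated cells was then assayed by trypan blue staining.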

[25] = test system: Aspergillus fumigatus; test: Antimicrobial activity against Aspergillus fumigatus NBRC4400 after 24 hrs by broth dilution method; format: functional; conditions: NBRC4400, 24 h
[26] = test system: Paecilomyces variotii; test: Antimicrobial activity against Paecilomyces variotii NBRC4855 after 24 hrs by broth dilution method; format: functional; conditions: NBRC4855, 24 h
[27] = test system: Candida albicans; test: Antimicrobial activity against Candida albicans NBRC1060 after 3-5 days by broth dilution method; conditions: NBRC1060, 3-5 days
[28] = test system: Penicillium expansum; test: Antimicrobial activity against Penicillium expansum NBRC8800 after 3-5 days by broth dilution method; conditions: NBRC8800, 3-5 days
[29] = test system: Saccharomyces cerevisiae; test: Antimicrobial activity against Saccharomyces cerevisiae NBRC10114 after 3-5 days by broth dilution method; conditions: NBRC10114, 3-5 days

IC50 [5] | MIC [7] | MIC [8] | MIC [9] | MIC [10] | MIC [11] | MIC [12] | MIC [14] | MIC [16] | MIC [17] | MIC [18] | IC50 [19] | IC50 [20] | IC50 [21] | Compound | EA induction relative to TPA control [1] | Activity [2] | Activity [3] | Activity [4] | viability at 48 h, 1000 molar ratio [6] | EC50 [22] | further results
201 mol ratio/32 pmol TPA | 1.56 mg/L (≈ 6.04 µM) | 6.25 mg/L (≈ 24.2 µM) | 1.56 mg/L (≈ 6.04 µM) | > 100 mg/L | > 100 mg/L | > 100 mg/L | 3.13 mg/L (≈ 12.1 µM) | 1.56 mg/L (≈ 6.04 µM) | 25 mg/L (≈ 96.8 µM) | 50 mg/L (≈ 194 µM) |  |  |  | C[C@@H](O)c1cc2c(o1)C(=O)c1c(O)cccc1C2=O | 4.2% | 20.4% | 52.5% | 76.3% | 60% |  | MIC [13]: 25 mg/L (≈ 96.8 µM); MIC [15]: 50 mg/L (≈ 194 µM)
 | 0.39 mg/L (≈ 1.17 µM) | 0.39 mg/L (≈ 1.17 µM) | 1.56 mg/L (≈ 4.67 µM) |  |  |  |  |  |  |  |  |  |  | CC1(C)S[C@@H]2[C@H](NC(=O)Cc3ccccc3)C(=O)N2[C@H]1C(=O)O [PENICILLIN G] |  |  |  |  |  |  | 
40.1 mol ratio/32 pmol TPA |  |  |  |  |  |  |  |  |  |  | 3 µM | 4.31 µM | 2.61 µM | CC(=O)c1cc2c(o1)C(=O)c1c(O)cccc1C2=O | 0% | 8.3% | 27.5% | 60.3% | 70% | 14.6 µM | EC50 [23]: 11.7 µM
271 mol ratio/32 pmol TPA | 1.56 mg/L (≈ 6.04 µM) | 6.25 mg/L (≈ 24.2 µM) | 1.56 mg/L (≈ 6.04 µM) | > 100 mg/L | > 100 mg/L | > 100 mg/L | 3.13 mg/L (≈ 12.1 µM) | 1.56 mg/L (≈ 6.04 µM) | 25 mg/L (≈ 96.8 µM) | 50 mg/L (≈ 194 µM) | 1.57 µM | 4.31 µM | 2.61 µM | C[C@H](O)c1cc2c(o1)C(=O)c1c(O)cccc1C2=O | 7.4% | 26.5% | 58.2% | 80.5% | 60% | 14.6 µM | EC50 [23]: 14.6 µM; MIC [27]: 25 mg/L (≈ 96.8 µM); MIC [28]: 50 mg/L (≈ 194 µM)

Compound | IC50 [5] | MIC [7] | MIC [8] | MIC [9] | MIC [10] | MIC [11] | MIC [12] | MIC [14] | MIC [16] | MIC [17] | MIC [18] | IC50 [19] | IC50 [20] | IC50 [21] | EA induction relative to TPA control [1] | Activity [2] | Activity [3] | Activity [4] | viability at 48 h, 1000 molar ratio [6] | EC50 [22] | further results
CC(C)=CCC1=C(O)C(=O)c2ccccc2C1=O [LAPACHOL] | 311 mol ratio/32 pmol TPA |  |  |  |  |  |  |  |  |  |  | 1.97 µM | 4.78 µM | 10.2 µM | 8.9% | 32.8% | 65.2% | 86.6% | 50% |  | viability at 48 h, 500 molar ratio [24]: 60%
C[C@@H]1[C@H](O)[C@@H](C)/C=C/C=C/C=C/C=C/C=C/C=C/C=C/[C@H](O[C@@H]2O[C@H](C)[C@@H](O)[C@H](N)[C@@H]2O)C[C@@H]2O[C@](O)(C[C@@H](O)C[C@@H](O)[C@H](O)CC[C@@H](O)C[C@@H](O)CC(=O)O[C@H]1C)C[C@H](O)[C@H]2C(=O)O [AMPHOTERICIN B] |  |  |  |  |  |  |  |  | 1.56 mg/L (≈ 1.69 µM) |  |  |  |  |  |  |  |  |  |  |  | MIC [25]: 1.56 mg/L (≈ 1.69 µM); MIC [26]: 0.78 mg/L (≈ 0.844 µM); MIC [27]: 1.56 mg/L (≈ 1.69 µM); MIC [28]: 1.56 mg/L (≈ 1.69 µM); MIC [29]: 0.78 mg/L (≈ 0.844 µM)

Source: ChEMBL document CHEMBL1152539, “Synthesis and evaluation of bioactive naphthoquinones from the Brazilian medicinal plant, Tabebuia avellanedae” (Bioorg Med Chem, 2009)
